From PubChem BioAssay
Jurkat NFkB inh = inhibitors of the PMA/ionomycin-induced NF-kB reporter in Jurkat cells. AID 435003. actives 0.53% (n = 330,000). inhibition, % at 4 µM. PMA/ionomycin-induced NF-kB luciferase reporter, luminescence; in the data active = inhibition above about 50%
CHOP inh = inhibitors of CHOP induction in ER stress response; CHO-K1 CHOP-promoter luciferase, tunicamycin-induced, 15-18 h; inhibition, % at 10 µM; actives 3.8% (n = 220,000);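 active = compounds that reduced the stress-induced luciferase reporter signal by more than about 70% of percent inhibition, limit read from the data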;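 also: 0% = tunicamycin plus vehicle and 100% = wells without tunicamycin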
UPR XBP1 act = activators of adaptive arm of unfolded protein response (XBP1) | CHO-XBP1 luciferase reporter, IRE1-XBP1 UPR activation, luminescence; percent of tunicamycin response, DMSO as zero | actives 0.33% (n = 330,000) | activation, % at 20 µM;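 active = versus positive control, 20 µM dose yields 30% or more activation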;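 also: 100% = tunicamycin at 10 µg/mL and 0% = DMSO only wells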
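Material: IRE1-XBP1 luciferase reporter CHO line / Quantity: one thousand reporter cells per well / Buffer or medium: F12 with 10% serum / Compound: 20 µM single concentration, DMSO 1% / Times: 6 h treatment, 37 °C / Detection: Steady-Glo luciferase glow luminescence, 10 min after reagent addition / Benchmarks: tunicamycin high, DMSO low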
697 NFkB inh = lowers PMA/ionomycin-induced NF-kB signal in 697 B cells. 697 B-cell NF-kB luciferase reporter, 16 h. inhibition, % at 4 µM. actives 0.33% (n = 330,000). AID 435022; in the data active = inhibition above about 35%
CHOP UPR activ = apoptotic UPR (CHOP) activation; activation, % at 10 µM; AID 449763; actives 0.34% (n = 330,000); CHO-CHOP luciferase reporter, luminescence; percent of tunicamycin response over DMSO baseline;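 active = at 10 µM dose, activation of 40% or more, normalized to positive control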;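 also: 100% = tunicamycin at 10 µg/mL and 0% = DMSO alone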
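System: CHO-CHOP luciferase reporter cell line; amount: 500 cells/well; buffer or medium: F12 medium containing 10% fetal bovine serum; incubation: 6 h compound exposure at 37 °C after overnight seeding; measured by: luciferase luminescence after 10 min with Steady-Glo reagent; evaluation: % reporter activation, DMSO baseline versus tunicamycin full activation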
CHOP confirm = confirmation of CHOP induction inhibitors; actives 45% (n = 2,100); CHO-CHOP promoter luciferase reporter, tunicamycin-induced, luminescence; inhibition, % at 10 µM; shares compounds with CHOP inh;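 active = mean of three repeat readings of reporter signal inhibition above a set limit, cut at about 70% in these data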;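 also: 0% = tunicamycin plus vehicle and 100% = wells lacking tunicamycin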
Starred values were filed as active, the others as inactive; x = no result shown. The sample as a whole holds a higher share of hits than the screen did.

SMILES | Jurkat NFkB inh | CHOP inh | UPR XBP1 act | 697 NFkB inh | CHOP UPR activ | CHOP confirm
CC(=O)Cn1ncc(Br)c(Br)c1=O | x | 105* | x | x | x | 4
CCN(CC)c1ccc(NC2=C(Cl)C(=O)c3ccccc3C2=O)cc1 | x | 107* | x | x | x | -11
CC(=O)c1cnn(-c2c(Cl)cc(Cl)cc2Cl)c1C | -1 | 4 | -3 | -2 | -2 | x
O=C1/C(=C/c2ccncc2)SC(=S)N1C1CCS(=O)(=O)C1 (configuration not stated) | 13 | 104* | -5 | 21 | 8 | 103*
O=C(Cc1ccccc1)NC(=S)Nc1cccc(C(F)(F)F)c1 | 9 | 108* | -1 | -13 | -1 | 102*
CC1CCC(C(C)C)C(OC(=O)COC(=O)c2cc(O)ccc2N)C1 (configuration not stated) | 18 | 105* | 26 | 1 | 23 | 109*
Cc1ccc(S(=O)(=O)N(CCC(=O)NCc2ccccc2F)c2ccccc2)cc1 | -4 | x | -2 | -15 | 0 | x
CCCNC(=O)c1nnsc1S(=O)(=O)c1ccc(Cl)cc1 | 29 | 108* | -9 | -8 | -5 | 141*
CC(C)(C)c1csc(NC(=O)c2ccncc2)n1 | 12 | -3 | -2 | -26 | 3 | x
CC(C)(C)c1ccccc1OCC(=O)NCCC(=O)O | 2 | -11 | 2 | 9 | -2 | x
O=C(C[C@H]1C/C=C\CC[C@@H](Cc2ccc(F)cc2)C(=O)O[C@H](c2ccccc2)CNC1=O)N[C@H](CO)Cc1ccccc1 | -21 | x | 1 | -15 | 2 | x
CCC(=O)N1CCc2cc(S(=O)(=O)NCCC(=O)NC3CCCCCC3)ccc21 | 6 | x | -7 | 9 | 2 | x
O=S(=O)(NC1CC1)c1ccc(S(=O)(=O)N2CCCC3(CCCCC3)C2)cc1 | 3 | 97* | 17 | -15 | 5 | 98*
CNc1oc(-c2ccc(C)cc2)nc1P(=O)(c1ccccc1)c1ccccc1 | -124 | 107* | 2 | -112 | 1 | 43
O=C(CCCN1CCC(O)(c2ccc(Br)cc2)CC1)c1ccc(F)cc1 | 21 | x | -8 | 21 | -2 | x
Nc1c(C(=O)Nc2ccc3c(c2)OCCO3)nnn1Cc1cccc(Br)c1 | -43 | x | 23 | -74 | 5 | x
Cc1c(-c2cccc(Cl)c2)nc2ccccc2c1C(=O)OC/C(O)=C(\C#N)c1nc2ccccc2[nH]1 | 9 | 105* | 16 | -15 | 0 | 47
O=C(/C=C\Nc1ccc2c(c1)OCO2)c1ccc2c(c1)OCO2 | -116 | 37 | -8 | -200 | -3 | x
CCOC(=O)c1c(C)[nH]c(N=Nc2ccccc2)c1C | -97 | -34 | 29 | -80 | 5 | x
CC(=O)C1=C(C)NC(SCC(=O)c2ccc(-c3ccccc3)cc2)=C(C#N)C1c1cccnc1 (configuration not stated) | -14 | 97* | 9 | -37 | 3 | 21
COc1cc(/C=C(/C#N)c2nc3ccccc3c(=O)[nH]2)ccc1O | 21 | 102* | 3 | 24 | 6 | 112*
O=S(=O)(Nc1cccc(-c2nnco2)c1)c1ccc(F)cc1F | -13 | -4 | -3 | 14 | 0 | x
O=C(N/N=C/c1c[nH]c2ccccc12)C1CC1(c1ccccc1)c1ccccc1 (configuration not stated) | 17 | 100* | -1 | 17 | 4 | 34
Cc1ccccc1NC(=O)Cn1nnc2c(cnn2-c2ccc(F)cc2)c1=O | -18 | 36 | -2 | -29 | 0 | x
CN=C(Nc1cc(Cl)ccc1Cl)SC1CC(=O)N(c2ccc(C(=O)OC)cc2)C1=O (configuration not stated) | -5 | 105* | -4 | 5 | -1 | 5
SMILES | Jurkat NFkB inh | CHOP inh | UPR XBP1 act | 697 NFkB inh | CHOP UPR activ | CHOP confirm
COC(=O)c1cc(Cl)c(NC(=O)/C=C/c2ccc(Cl)cc2)cc1OC | -6 | 32 | -4 | -25 | -1 | x
O=C(NC(=S)Nc1ccc2oc(-c3cccnc3)nc2c1)c1cccc(Cl)c1 | -41 | 99* | 1 | -39 | 5 | 8
Cc1ccn2cc(-c3cc4ccccc4oc3=O)nc2c1 | x | 105* | x | x | x | 88*
O=C(N/N=C/C=C\c1ccccc1[N+](=O)[O-])c1cc(-c2ccc3ccccc3c2)n[nH]1 | x | 106* | x | x | x | -34
COc1ccccc1N(C(=O)c1csnn1)C(C(=O)NC1CCCC1)c1ccccc1 (configuration not stated) | -1 | x | -2 | 7 | 2 | x
CCCc1cc(C(=O)N(C2CCCCC2)C2CCCCC2)no1 | -13 | 100* | -2 | 9 | 0 | 89*
CCOC(=O)c1cc([N+](=O)[O-])c([N+](=O)[O-])cc1NC(C)=O | x | 107* | x | x | x | 91*
Cc1cc(N/N=C/c2ccc(O)cc2O)nc(-c2ccccc2O)n1 | x | 101* | x | x | x | 14
COc1cccc(/C=N/n2c(-c3ccco3)nc3ccccc3c2=O)c1 | -6 | -28 | 2 | -24 | 2 | x
O=C1CN(C(=O)COC(=O)c2ccc([N+](=O)[O-])o2)c2ccccc2N1 | 5 | x | 1 | 2 | 5 | x
O=C(C1CCCN(Cc2ccc(Br)cc2)C1)N1CCCCC1 (configuration not stated) | 18 | x | -3 | -17 | 0 | x
CCOC(=O)c1csc(NC(=O)Nc2cccc(Cl)c2)n1 | -20 | 98* | 3 | -12 | 3 | 38
O=[N+]([O-])c1cc(S(=O)(=O)Nc2ccccc2)ccc1N1CCN(c2ccc(O)cc2)CC1 | 3 | 40 | 4 | -27 | -1 | x
Cc1ccc(-n2c(=O)c3c4c(sc3n3c(C)nnc23)COC(C(C)C)C4)cc1 (configuration not stated) | 15 | x | 1 | 13 | 1 | x
Cc1ccc2[nH]c(=O)c3cc(C(=O)N(C)c4ccccc4C)sc3c2c1 | 4 | 101* | 5 | -56 | -1 | 2
Cc1csc(NC(=O)C2CCN(S(=O)(=O)c3cccs3)CC2)n1 | 0 | -13 | -2 | 3 | 1 | x
O=C(CCC(=O)N1CCCC(Nc2ccccc2)C1)c1ccc(F)cc1 (configuration not stated) | 1 | x | -2 | -3 | 0 | x
C[N+]1(CCC(=O)c2ccccc2)CCCCC1 | -4 | 97* | -1 | 3 | 0 | 10
O=C(Nc1nnc(CC2=CCCCC2)s1)Nc1ccccc1F | -21 | 98* | 7 | -30 | 5 | 6
COc1ccc(CCN(C)C2CCCN(S(=O)(=O)c3ccccc3F)C2)cc1OC (configuration not stated) | -3 | x | -5 | 8 | -1 | x
